# Assay outcomes from PubChem BioAssay.
# Compounds with a hit are over-represented: about 1.8% of the library has one in this group of screens.
# Hck-Nef inh: human Hck-Nef kinase inhibition. P08631. Recombinant Hck-YEEI plus Nef, Z-Lyte FRET kinase assay. inhibition, % at 20 µM. 220,000 compounds, 0.68% hits;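 active = Hck-Nef kinase inhibition above about 50%, limit read from the data; inactive = inhibition below that limit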
# RanGTP-Impb inh: disruptors of Ran-importin-beta complex formation – biochemical, FRET, CFP-Ran, YFP-importin-beta, homogeneous, primary screen; cell-free CFP-Ran/YFP-importin-beta FRET ratio; inhibition, % (no concentration beside the values); 300,000 compounds, 1.1% hits;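 active = more than half of the replicate wells show a fall in the fluorescence ratio signal beyond about 16%, limit read from the data, passing the limit was not always enough; inconclusive = exactly half of the replicate wells pass the set limit; inactive = fewer than half of replicates pass the limit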
# Runt-CBFb FRET: blocks binding of human RUNX1 Runt domain to CBFb; Q01196+Q13951; Cerulean-Runt/Venus-CBFb FRET ratio 530/480, 1 h; inhibition, % at 20 µM; 220,000 compounds, 0.46% hits;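 active = inhibition over about 50% at 20 µM in the single-dose screen, limit read from the data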
# Target sequence (Q01196 whole entry, looked up, the tested form may be a part): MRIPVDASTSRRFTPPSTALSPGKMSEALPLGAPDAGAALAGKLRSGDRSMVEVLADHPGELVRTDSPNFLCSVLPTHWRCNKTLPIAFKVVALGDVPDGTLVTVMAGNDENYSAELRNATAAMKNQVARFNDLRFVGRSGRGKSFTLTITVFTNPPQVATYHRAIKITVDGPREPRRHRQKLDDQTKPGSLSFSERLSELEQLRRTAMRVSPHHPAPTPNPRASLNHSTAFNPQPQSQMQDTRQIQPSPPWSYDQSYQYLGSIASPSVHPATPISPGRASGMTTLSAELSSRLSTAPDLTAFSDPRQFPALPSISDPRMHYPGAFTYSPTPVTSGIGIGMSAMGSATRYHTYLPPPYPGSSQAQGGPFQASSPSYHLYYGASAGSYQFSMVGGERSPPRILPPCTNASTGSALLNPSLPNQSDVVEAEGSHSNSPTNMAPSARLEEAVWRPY
# Target sequence (Q13951 whole entry, looked up, the tested form may be a part): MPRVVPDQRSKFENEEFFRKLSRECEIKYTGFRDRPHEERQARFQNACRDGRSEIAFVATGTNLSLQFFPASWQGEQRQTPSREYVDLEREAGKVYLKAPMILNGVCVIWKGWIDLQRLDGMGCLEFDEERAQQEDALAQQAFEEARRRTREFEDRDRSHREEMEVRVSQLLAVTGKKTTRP
#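 System: Cerulean-labeled Runt domain protein | Quantity: 100 nM of each labeled protein | Schedule: 1 h compound exposure, room temperature | Detection: Fluorescence energy transfer, 422 nm excitation, 530/480 nm emission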
# Runt-SMMHC FRET: inhibitors of human RUNX1 Runt domain binding to CBFb-SMMHC. inhibition, % at 20 µM. 220,000 compounds, 0.74% hits. Cerulean-Runt/Venus-CBFb-SMMHC FRET ratio 530/480, 1 h. Q01196+Q13951;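 active = mean inhibition across duplicate retests at 20 µM reaching about 50%, limit read from the data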;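 also: inhibitors lower the FRET ratio by blocking Runt binding to CBFb-SMMHC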
# Numbers stand for hits; . = inactive; ? = inconclusive; / = no result given; + = active, no number.
SMILES,Hck-Nef inh,RanGTP-Impb inh,Runt-CBFb FRET,Runt-SMMHC FRET
O=c1c2ccccc2nc(-c2ccccc2)n1CCCN1CCOCC1,.,.,.,.
Cc1ccccc1NC(=O)c1cc2c(=O)n3cccc(C)c3nc2s1,/,83.8,/,/
O=C(Nc1ccccc1F)Nc1cc(S(=O)(=O)N2CCOCC2)ccc1N1CCCC1,.,.,.,.
O=C(Cn1c2ccccc2c(=O)c2ccccc21)Nc1cccc(F)c1,.,59.8,75.5,62.8
Cc1ccc(S(=O)(=O)N2CCC(C(=O)NCCCN3CCCC3=O)CC2)cc1C,/,.,/,/
O=C(O)/C(=C\C(=O)c1ccccc1)Nc1ccccc1,.,.,.,.
COCc1cc(C)nc(OCC(=O)N/N=C/c2ccco2)c1C#N,.,.,.,.
Cc1ccc[n+](CC(=O)Nc2ccc([N+](=O)[O-])cc2Cl)c1,.,176.1,.,.
CCc1cc(=O)oc2c(CN3CCCC3)c(O)c(Cl)cc12,102,?,99,146
CC[C@H](C)/C=C(C)/C=C/C(=O)Cc1cc(O)c(C)c(O)c1C=O,.,.,.,.
COc1cc(C2C=C(c3cccs3)Nc3ncnn32)cc(OC)c1OC (configuration not stated),.,/,.,92.8
CSc1ccccc1NC(=O)c1cc2c(=O)n3ccccc3nc2s1,/,71.5,/,/
Nc1nc2nc(-c3ccc(Cl)cc3)cc(C(F)(F)F)n2n1,.,?,.,76.1
CC(NC(=O)c1cc2c(=O)n3ccccc3nc2n(CC2CCCO2)c1=N)c1ccccc1 (configuration not stated),/,+,/,/
COc1ccc2[nH]c3c4c(ccc3c2c1)C(=O)C=CC4=O,.,/,55,.
COc1ccc2nc(SCC(=O)NCc3ccc4c(c3)OCO4)[nH]c2c1,.,.,.,.
N#Cc1c(-c2ccccc2)c(C#N)c2nc3ccccc3n2c1N,.,.,82.5,93.9
Cc1nn(-c2ccccc2)c2sc(C(=O)NNC(=O)COc3ccccc3)cc12,.,.,121,.
COc1ccc(C2C3=C(CC(C)(C)CC3=O)N(CC(=O)O)C3=C2C(=O)CC(C)(C)C3)cc1OC,/,.,/,/
Cc1ccc2c(c1)nnn2C1CCN(CC(=O)Nc2ccccc2N2CCOCC2)CC1,.,.,83.6,.
O=C(Oc1cccccc1=O)c1ccccc1,.,63.1,.,.
Cc1cccc(N=c2oc3cc(O)ccc3cc2C(N)=O)c1,152.8,.,.,79.3
Cc1cc(SCC(=O)OC(C)C(=O)N(C)c2ccccc2)nc2ccccc12 (configuration not stated),/,.,/,/
COc1ccc2cc(C(N)=O)/c(=N\NC(=O)c3ccccc3)oc2c1,/,.,/,/
CCN1CCc2nc(NC(=O)Cc3ccc4c(c3)OCCO4)sc2C1,.,/,.,.
SMILES,Hck-Nef inh,RanGTP-Impb inh,Runt-CBFb FRET,Runt-SMMHC FRET
CC(=O)COc1cc2c(-c3cc4ccccc4o3)cc(=O)oc2cc1C,/,.,/,/
COc1cc(C2CC(c3cccnc3)=NN2c2ccc(F)cc2)cc(OC)c1OC (configuration not stated),.,/,.,87
CCN(CC)S(=O)(=O)c1ccc2[nH]cc(C(=O)NC3CC3)c(=O)c2c1,/,.,/,/
O=C1CSC(c2cccc([N+](=O)[O-])c2)N1CCc1ccccc1 (configuration not stated),/,.,/,/
CCOC(=O)C1(Cc2cccc(OC)c2)CCN(Cc2cnc(C)s2)CC1,.,45.0,.,.
Cc1ccc(Cn2c(=N)c(C(=O)NCc3ccco3)cc3c(=O)n4ccccc4nc32)cc1,.,113.6,.,/
CN(C)S(=O)(=O)c1cccc(NC(=S)N/N=C/c2cc(Br)ccc2O)c1,.,.,.,81.2
CCOC(=O)c1cc2c(=O)n3ccccc3nc2n(Cc2ccccc2)c1=N,.,188,.,63
COc1cc(C=C2C(=O)c3ccccc3C2=O)cc(OC)c1OC,.,.,.,.
O=C(Nc1ccc2c(c1)OCCO2)C1CCCN(S(=O)(=O)c2cnc[nH]2)C1 (configuration not stated),.,143.1,.,.
Cc1ccc(NS(=O)(=O)c2c(C(=O)N3CCCCCC3)c(C)n(C)c2C)cc1C,/,.,/,/
Cc1ccc(S(=O)(=O)c2cc3c(=O)n4cccc(C)c4nc3n(CC3CCCO3)c2=N)cc1 (configuration not stated),/,/,112.3,.
CCCCNC(=O)C1c2ccccc2Oc2ccccc21,.,22,.,.
COc1ccc(CCn2c(=N)c(C(=O)NC3CCCC3)cc3c(=O)n4ccccc4nc32)cc1,/,.,/,/
N=c1c(S(=O)(=O)c2ccc(Br)cc2)cc2c(=O)n3ccccc3nc2n1Cc1ccco1,/,.,/,/
Cc1nc2ccc(NC(=O)c3ccc([N+](=O)[O-])cc3)cc2[nH]1,/,.,/,/
CCCCCn1c(NC(=O)c2ccco2)c(S(=O)(=O)c2ccc(C)cc2)c2nc3ccccc3nc21,56.2,80.2,.,147.3
COc1ccc(CNCc2cccc(Oc3ccccc3)c2)cc1,.,.,.,.
CC(=O)N1CCc2c(sc(NC(=O)CS(=O)(=O)c3ccc(F)cc3)c2C(N)=O)C1,/,21,/,/
O=C(NCc1ccco1)c1cc2nc(-c3cccs3)cc(C(F)(F)F)n2n1,.,19.9,.,.
CCN1C(=O)/C(=C/N2CCc3ccccc32)SC1=S,.,27.8,.,.
CCn1c(=O)n(CC(=O)Nc2cccc(OC)c2)c(=O)c2ccccc21,.,.,.,.
COc1cc(NS(=O)(=O)c2ccc(N/C=C\C(=O)c3ccc(OC)c(OC)c3)cc2)nc(OC)n1,.,.,.,83
O=C1CN(c2nc(-c3ccccc3)c3cc(Cl)ccc3n2)c2ccccc2N1,.,.,.,.
Cc1ccc(C)c(SCC(=O)c2ccc[nH]2)c1,.,.,.,.
SMILES,Hck-Nef inh,RanGTP-Impb inh,Runt-CBFb FRET,Runt-SMMHC FRET
CCc1ccc(/C=C(/C#N)C(N)=S)s1,.,.,.,.
CC1=Nc2ccccc2/C1=C/c1sc(=O)n(CC(=O)N2CCCC2)c1O,.,.,.,.
Cc1cc(=O)oc2cc3c(cc12)OCCO3,.,?,.,.
COc1ccc(NC(=O)C(=O)c2cn(CC(=O)N3CCCC3)c3ccccc23)cc1,/,.,/,/
Cc1cccc(NC(=O)c2ccc(Cn3cc(C(F)(F)F)ccc3=O)cc2)c1,.,48,.,.
CCN1C(=O)c2cccc3c(S(=O)(=O)NCc4cccnc4)ccc1c23,.,23.4,.,57.2
Cc1nn(CCC(=O)O)c2nc(-c3cccnc3)cc(C(F)(F)F)c12,.,.,.,.
COc1ccc(C2C3=C(CCCC3=O)N(CC(=O)O)C3=C2C(=O)CCC3)cc1Cl,/,112,/,/
CCOC(=O)c1c(C)n(-c2ccc(F)cc2)c2ccc(O)cc12,/,.,/,/
